# Assay results of several laboratories.
# Each line is one published result; the experiments were not run side by side.
# Target: TGF-beta receptor type-1 (TGFBR1, Homo sapiens, UniProt P36897)
# One construct used (P36897 34-503): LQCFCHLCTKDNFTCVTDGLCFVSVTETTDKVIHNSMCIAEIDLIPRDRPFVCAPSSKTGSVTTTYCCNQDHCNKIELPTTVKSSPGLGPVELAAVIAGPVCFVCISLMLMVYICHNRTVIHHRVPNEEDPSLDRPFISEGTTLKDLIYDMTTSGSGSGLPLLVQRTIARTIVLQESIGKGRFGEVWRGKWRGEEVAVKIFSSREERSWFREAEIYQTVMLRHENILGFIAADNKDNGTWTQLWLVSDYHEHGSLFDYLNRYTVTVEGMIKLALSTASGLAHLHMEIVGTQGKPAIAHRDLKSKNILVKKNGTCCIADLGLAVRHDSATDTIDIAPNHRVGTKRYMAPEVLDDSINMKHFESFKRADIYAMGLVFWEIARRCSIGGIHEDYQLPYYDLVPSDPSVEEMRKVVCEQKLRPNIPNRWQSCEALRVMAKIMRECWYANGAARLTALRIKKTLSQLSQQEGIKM
Compound,assay,setting,remaining binding [%]
CNC(=O)[C@@H]1CC[C@@H](n2c(-c3ccc4cnccc4c3)nc3ccc(C(=O)NCc4cccc(C(N)=O)c4)cc32)C1,"binding, competition with immobilised ligand",1 µM,88
COCCOc1nc(-c2ccc(Cl)nc2)nc2c1CN(C(=O)c1ncn3ccccc13)CC2,"cell-free assay, competition with immobilised ligand",0.1 µM,100
CC1CCCN1c1nccc(-c2cnn3ncccc23)n1 (stereo not shown),binding,1 µM,100
CNCc1ccccc1-c1csc([C@@H](C)Nc2nc(C)nc3cc(OC)c(OC)cc23)c1,"cell-free assay, competition with immobilised ligand",1 µM,74
c1cncc(-c2cccc(Nc3nccc(NC4CCCCC4)n3)c2)c1,"binding, competition with immobilised ligand",10 µM,75
CCOCCn1cc(C(=O)Nc2ccc(-n3nc(-c4cccnc4)cc3C(F)(F)F)cn2)ccc1=O,"cell-free assay, competition with immobilised ligand",1 µM,100
C[C@H]1CCN(c2nccc(-c3cnn4ncccc34)n2)C1,binding,1 µM,76
Cc1nc(C2CCN(C(=O)c3ccc(OC(F)(F)F)cc3N)CC2)c2ncc(N3CCN(C)CC3)cc2n1,"cell-free assay, competition with immobilised ligand",1 µM,80
C=CC(=O)N1CCC(C(=O)NCC(=O)N2CCN(c3nc(-c4cnc(N)nc4C(F)F)nc(N4CCOCC4)n3)CC2)CC1,"binding, competition with immobilised ligand",1 µM,100
CN(c1nccc(-c2cnn3ncccc23)n1)C1CC1,binding,1 µM,32
Cc1c(C(=O)O)cc(-c2ccc(C3CCNCC3)cc2)c2ccc(-c3ccc(C(F)(F)F)cc3)cc12,"cell-free assay, competition with immobilised ligand",1 µM,89
Nc1ncc2c(n1)-c1c([nH]c3ccc(C#CC4CC4)cc13)CCCC2,"binding, competition with immobilised ligand",1 µM,86
O=C(NCCCN1CCOCC1)c1ccc(Nc2nccc(-c3cc4ccccc4s3)n2)cc1,"binding, competition with immobilised ligand",1 µM,58
F[C@@H]1CCN(c2nccc(-c3cnn4ncccc34)n2)C1,binding,1 µM,100
O=C(NCCCN1CCOCC1)c1ccc(Nc2ncc(Cl)c(-c3ccc(Cl)s3)n2)cc1,"binding, competition with immobilised ligand",1 µM,69
CN(CCCC(F)(F)F)c1nccc(-c2cnn3ncccc23)n1,binding,1 µM,100
